This note sets out measurements from ChEMBL document CHEMBL4376878, “Potent Thiophene Antagonists of Human Complement C3a Receptor with Anti-Inflammatory Activity” (J Med Chem, 2020).

For data set [1], the target named is T1, C3a anaphylatoxin chemotactic receptor (Homo sapiens, UniProt Q16581).
T1 sequence (Q16581 whole entry): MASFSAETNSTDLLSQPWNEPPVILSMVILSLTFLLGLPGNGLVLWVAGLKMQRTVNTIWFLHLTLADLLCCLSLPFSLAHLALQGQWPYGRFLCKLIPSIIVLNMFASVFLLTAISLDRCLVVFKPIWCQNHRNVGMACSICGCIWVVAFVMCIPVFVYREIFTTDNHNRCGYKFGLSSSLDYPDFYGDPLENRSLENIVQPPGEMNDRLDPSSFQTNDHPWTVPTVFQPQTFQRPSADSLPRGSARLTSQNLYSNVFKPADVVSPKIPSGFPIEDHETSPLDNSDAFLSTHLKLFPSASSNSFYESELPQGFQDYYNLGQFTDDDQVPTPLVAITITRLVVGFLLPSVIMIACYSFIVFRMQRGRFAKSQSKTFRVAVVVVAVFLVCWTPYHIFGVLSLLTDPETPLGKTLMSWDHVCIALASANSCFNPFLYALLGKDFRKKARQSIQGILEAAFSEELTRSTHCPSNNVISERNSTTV
Put plainly: Agonist activity at C3a receptor in human MDM cells assessed as induction of intracellular calcium release measured at 1 sec interval for => 200 secs by Fluo-3 AM dye-based FLIPR assay. It is filed as cell-based. Summed up:
(§1)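 HMDMs were differentiated from CD14⁺ monocytes with M-CSF (100 ng/mL) for 7 days and seeded overnight at 5 × 10⁴ cells/well. Cells were loaded with 4 μM Fluo-3 AM for 1 h at 37 °C, then placed in HBSS with 2.5 mM probenecid and 20 mM HEPES, pH 7.4. Agonist was added on FLIPR and read at ex 495/em 520 nm. EC50 is relative to the maximum from 1 μM C3a; n ≥ 3.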
(Calcium flux is commonly read through the fluorescence of an indicator in the cells.)

Data set [2] concerns the target T1, C3a anaphylatoxin chemotactic receptor. Put plainly: Antagonist activity at C3a receptor in human MDM cells assessed as inhibition of C3a-induced intracellular calcium release preincubated for 30 mins followed by C3a addition and measured at 1 sec interval for => 200 secs by Fluo-3 AM dye-based FLIPR assay. It is filed as functional, cell-based. To be noted: read-out: IC50. Summed up: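 Macrophages were derived from CD14⁺ monocytes (M-CSF, 7 days) and dye-loaded with 4 μM Fluo-3 AM for 1 h at 37 °C in HBSS/probenecid/HEPES, pH 7.4. Antagonist was preincubated for 30 min at 37 °C before addition of synthetic full-length human C3a (100 nM). FLIPR fluorescence was read at ex 495/em 520 nm. Percent response was plotted against log concentration; n ≥ 3.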

Data set [3] has as its target T2, C5a anaphylatoxin chemotactic receptor 1 (Homo sapiens) (UniProt P21730).
T2 sequence (whole entry): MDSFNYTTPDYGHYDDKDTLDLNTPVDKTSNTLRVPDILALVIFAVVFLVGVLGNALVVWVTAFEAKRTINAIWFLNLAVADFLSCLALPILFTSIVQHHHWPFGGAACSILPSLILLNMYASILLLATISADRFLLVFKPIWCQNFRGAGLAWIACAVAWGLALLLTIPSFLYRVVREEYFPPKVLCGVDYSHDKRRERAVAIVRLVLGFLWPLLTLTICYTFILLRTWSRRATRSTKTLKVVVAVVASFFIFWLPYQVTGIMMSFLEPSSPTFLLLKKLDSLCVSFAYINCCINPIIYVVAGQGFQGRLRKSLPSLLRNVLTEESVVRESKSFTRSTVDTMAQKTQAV
Put plainly: Antagonist activity at C5a receptor in human MDM cells assessed as inhibition of C5a-induced intracellular calcium release preincubated for 30 mins followed by C5a addition and measured at 1 sec interval for => 200 secs by Fluo-3 AM dye-based FLIPR assay. The format is functional, cell-based. Summed up:
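HMDMs from CD14+ monocytes after 7 days in M-CSF; 5 × 10⁴ cells/well seeded overnight. Cells loaded 1 h at 37 °C with 4 μM Fluo-3 AM, then washed into HBSS with 2.5 mM probenecid and 20 mM HEPES, pH 7.4. Antagonist preincubated 30 min at 37 °C before C5a. Fluorescence (ex 495/em 520 nm) read every 1 s for ≥200 s.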

In data set [4] the target is T1, C3a anaphylatoxin chemotactic receptor. Put plainly: Partial agonist activity at C3a receptor in human MDM cells assessed as induction of intracellular calcium release at higher concentration measured at 1 sec interval for => 200 secs by Fluo-3 AM dye-based FLIPR assay relative to control. The format is cell-based. Summed up:
as §1

Data set [5] is described as follows: Stability of the compound in rat liver microsomes at 1 uM preincubated for 5 mins followed by NADPH addition and measured after 1 hr by LC-MS/MS analysis. It is filed as ADME, Microsome. In outline: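 Compound at 1 μM in 100 mM phosphate buffer, pH 7.4 (0.1% DMSO), was incubated with rat liver microsomes […] at 37 °C before further NADPH was added. Aliquots taken at 0, 5, 15, 30 and 60 min were quenched in MeCN/H₂O (9:1), centrifuged and analysed by LC-MS/MS. Microsomal activity was confirmed in parallel with SLIGRL-NH₂; n = 3.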
(Liver microsomes are a subcellular fraction often used to study metabolism.)

Data set [6] concerns the target T3, C3a anaphylatoxin chemotactic receptor (Homo sapiens) (UniProt Q16581).
T3 sequence (whole entry): T1 sequence (Q16581 whole entry)
Put plainly: Displacement of Eu-DTPA-C3a from Galpha16-coupled C3a receptor (unknown origin) expressed in HEK293 cells measured after 60 mins by time-resolved fluorescence assay. The format is cell-based.

Active and inactive are the calls of the source. The rule behind the calls is not given here. A value given as a limit tells only on which side of the number the result lay.

`N=C(N)NCCC[C@H](NC(=O)c1cc(-c2ccccc2)c(C(c2ccccc2)c2ccccc2)s1)C(=O)O`: the EC50 in data set [1] (read-out: EC50) and in data set [1] (read-out: pEC50 (converted)) was > 100 µM throughout. For the same compound, the IC50 (commonly the point on the concentration scale where inhibition reaches its midpoint) in data set [2] amounted to 0.14 µM.
As to `Cc1cc(C(=O)N[C@@H](CCCNC(=N)N)C(=O)O)sc1C(c1ccccc1)c1ccccc1`, the EC50 in data set [1] (read-out: EC50) and in data set [1] (read-out: pEC50 (converted)) was > 100 µM throughout. Besides, the IC50 in data set [2] is 0.14 µM.
As for `N=C(N)NCCC[C@H](NC(=O)c1ccc(C2CCCCCCCCCCC2)s1)C(=O)O`, the EC50 in data set [1] (read-out: EC50) and in data set [1] (read-out: pEC50 (converted)) was > 100 µM throughout. In addition, in data set [2], the IC50 is > 100 µM.
With `N=C(N)NCCC[C@H](NC(=O)c1ccc(Cc2ccccc2)s1)C(=O)O`, the EC50 in data set [1] (read-out: EC50) and in data set [1] (read-out: pEC50 (converted)) was > 100 µM throughout. Besides, the IC50 in data set [2] was > 10 µM.
With `CC(=O)N[C@@H](Cc1ccccc1)C(=O)N[C@H]1CCCNC(=O)[C@H](CCCN=C(N)N)NC(=O)[C@H](Cc2c[nH]c3ccccc23)NC(=O)[C@@H](CC2CCCCC2)NC(=O)[C@@H]2CCCN2C1=O`, in data set [3], the inhibition entry was “Active”.
For `N=C(N)NCCC[C@H](NC(=O)c1ccc(C(c2ccccc2)c2ccccn2)s1)C(=O)O` (mixture of isomers), the EC50 in data set [1] (read-out: EC50) and in data set [1] (read-out: pEC50 (converted)) was > 100 µM throughout. Also, the Activity in data set [4] was 30 to 80%. The IC50 in data set [2] stood at 0.04 µM.
`N=C(N)NCCC[C@H](NC(=O)c1cnc(C(c2ccccc2)c2ccccc2)s1)C(=O)O`: the EC50 in data set [1] (read-out: EC50) and in data set [1] (read-out: pEC50 (converted)) was > 100 µM in each case. The IC50 in data set [2] was 0.6 µM.
With `Cc1cc(C(c2ccc(F)cc2)c2ccc(F)cc2)sc1C(=O)N[C@@H](CCCNC(=N)N)C(=O)O`, the EC50 in data set [1] (read-out: EC50) and in data set [1] (read-out: pEC50 (converted)) was > 100 µM throughout. Besides, the Activity in data set [4] fell in the range of 30 to 80%. Moreover, the IC50 in data set [2] came to 0.035 µM.
In the case of `COc1ccc(C(c2ccc(OC)cc2)c2ccc(C(=O)N[C@@H](CCCNC(=N)N)C(=O)O)s2)cc1`, the EC50 in data set [1] (read-out: EC50) and in data set [1] (read-out: pEC50 (converted)) was > 100 µM in each case. In addition, the IC50 in data set [2] turned out to be 6.1 µM.
In the case of `Cc1cc(C(c2cccc(Cl)c2)c2cccc(Cl)c2)sc1C(=O)N[C@@H](CCCNC(=N)N)C(=O)O`, the EC50 in data set [1] (read-out: EC50) amounted to 0.046 µM. The Activity result in data set [4] was “<= 80%”. Further, in data set [2], the IC50 came to 0.003 µM.
Regarding `N=C(N)NCCC[C@H](NC(=O)c1ccc(C(c2ccccc2)c2ccc3ccccc3c2)s1)C(=O)O` (mixture of isomers), the EC50 in data set [1] (read-out: EC50) and in data set [1] (read-out: pEC50 (converted)) was > 100 µM each time. Moreover, in data set [2], the IC50 came out at 0.09 µM.
In the case of `N=C(N)NCCC[C@H](NC(=O)c1ccc(C(c2ccc(F)cc2)c2ccc(F)cc2)s1)C(=O)O`, the EC50 in data set [1] (read-out: EC50) and in data set [1] (read-out: pEC50 (converted)) was > 10 µM in each case. Also, the half-maximal inhibitory concentration (IC50) in data set [2] is 0.1 µM.
With `N=C(N)NCCC[C@H](NC(=O)c1ccc(C(c2ccccc2)C2CCCCC2)s1)C(=O)O` (mixture of isomers), in data set [1] (read-out: EC50), the EC50 stood at 0.07 µM. The Activity result in data set [4] is “<= 30%”. For the same compound, in data set [2], the IC50 turned out to be 0.004 µM.
Take `N=C(N)NCCC[C@H](NC(=O)c1sc(C(c2ccccc2)c2ccccc2)cc1-c1ccccc1)C(=O)O`: the EC50 in data set [1] (read-out: EC50) and in data set [1] (read-out: pEC50 (converted)) was > 100 µM in each case. In addition, the IC50 in data set [2] is > 100 µM.
As for `CCC(Cc1ccccc1)c1ccc(C(=O)N[C@@H](CCCNC(=N)N)C(=O)O)s1` (mixture of isomers), the EC50 in data set [1] (read-out: EC50) and in data set [1] (read-out: pEC50 (converted)) was > 100 µM each time. Moreover, the concentration for half-maximal inhibition (IC50) in data set [2] came out at 0.2 µM.
As for `Cc1cc(C(c2ccc(O)cc2)c2ccc(O)cc2)sc1C(=O)N[C@@H](CCCNC(=N)N)C(=O)O`, the EC50 in data set [1] (read-out: EC50) and in data set [1] (read-out: pEC50 (converted)) was > 100 µM throughout. For the same compound, in data set [2], the IC50 amounted to 0.79 µM. Moreover, in data set [5], the Stability entry was “Stable”.
As to `CC(C)=C(c1ccccc1)c1ccc(C(=O)N[C@@H](CCCNC(=N)N)C(=O)O)s1`, the EC50 in data set [1] (read-out: EC50) and in data set [1] (read-out: pEC50 (converted)) was > 100 µM throughout. In addition, the IC50 in data set [2] came to 4.4 µM.
`COc1ccc(C(c2ccc(OC)cc2)c2cc(C)c(C(=O)N[C@@H](CCCNC(=N)N)C(=O)O)s2)cc1`: the EC50 in data set [1] (read-out: EC50) and in data set [1] (read-out: pEC50 (converted)) was > 100 µM in each case. For the same compound, the IC50 in data set [2] worked out at 2 µM.
Turning to `Cc1[nH]c(C(c2ccccc2)c2ccccc2)nc1C(=O)N[C@@H](CCCNC(=N)N)C(=O)O`, the inhibition result in data set [6] is “Dose-dependent effect”.
Take `N=C(N)NCCC[C@H](NC(=O)c1ccc(C(c2cccc(Cl)c2)c2cccc(Cl)c2)s1)C(=O)O`: in data set [1] (read-out: EC50), the EC50 was determined as 0.05 µM. The Activity result in data set [4] is “<= 60%”. Also, in data set [2], the IC50 amounted to 0.006 µM.
Turning to `CC(c1ccccc1)c1ccc(C(=O)N[C@@H](CCCNC(=N)N)C(=O)O)s1` (mixture of isomers), the EC50 in data set [1] (read-out: EC50) and in data set [1] (read-out: pEC50 (converted)) was > 100 µM in each case. For the same compound, the concentration for half-maximal inhibition (IC50) in data set [2] was > 10 µM.
Turning to `N=C(N)NCCC[C@H](NC(=O)c1ccc(C(Cc2ccccc2)Cc2ccccc2)s1)C(=O)O`, the EC50 in data set [1] (read-out: EC50) and in data set [1] (read-out: pEC50 (converted)) was > 100 µM each time. In data set [2], the IC50 worked out at 0.1 µM.
For the compound `N=C(N)NCCC[C@H](NC(=O)c1sc(C(c2ccccc2)c2ccccc2)c2c1CCCC2)C(=O)O`, the EC50 in data set [1] (read-out: EC50) and in data set [1] (read-out: pEC50 (converted)) was > 100 µM in each case. Also, the IC50 in data set [2] worked out at 2.4 µM.
As for `N=C(N)NCCC[C@H](NC(=O)c1sc(C(c2ccccc2)c2ccccc2)cc1Br)C(=O)O`, in data set [1] (read-out: pEC50 (converted)), the EC50 was 100 µM. In data set [4], the Activity was in the range of 30 to 80%. Moreover, the half-maximal inhibitory concentration (IC50) in data set [2] turned out to be 0.51 µM.
`CCC(c1ccccc1)c1ccc(C(=O)N[C@@H](CCCNC(=N)N)C(=O)O)s1` (mixture of isomers): the EC50 in data set [1] (read-out: EC50) and in data set [1] (read-out: pEC50 (converted)) was > 100 µM in each case. Also, the IC50 in data set [2] amounted to 2.3 µM.
